Test system: MS2 coat protein
Experiment: apparent Kd, MS2 coat protein; higher = weaker binding; RNA-MaP array; FMN 200 µM where present
Summary of the method: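 Two titrations, one without ligand and one with constant ligand, were run with SNAP-549-labelled MS2 coat protein from 0.7 or 1.5 nM, doubling to 3 µM. The targets were designs transcribed by stalled E. coli RNA polymerase on Illumina sequencing-chip clusters, in 100 mM Tris-HCl pH 7.5, 80 mM KCl, 4 mM MgCl2, BSA, DTT, yeast tRNA and Tween-20. The apparent Kd is the median of filtered per-cluster binding-curve fits, with green signal normalised to red-channel RNA signal and control-cluster median Fmax.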

[1] = designed as: OFF switch for flavin mononucleotide, no ligand
[2] = ligand present: flavin mononucleotide, designed as: OFF switch for flavin mononucleotide
[3] = designed as: ON switch for flavin mononucleotide, no ligand
[4] = ligand present: flavin mononucleotide, designed as: ON switch for flavin mononucleotide

Sequence	apparent Kd [1] [nM]	apparent Kd [2] [nM]	apparent Kd [3] [nM]	apparent Kd [4] [nM]
CAUUCAUGUCUAGGAUAUGAGUGACAAGCGCGAAGUUUUUUCGCCGCUAGCUCAGAAGGAGACAUGAGGAUCACCCAUGUAAGG	24.1	9.96		
CCGGAAAUGAAGGAUAUAGGUGUCGAUAGACUCCUAGAAGGUCAUACAUGAGGAUCACCCAUGUGUCCUACCGG	15.7	32.6		
UCACGGGAUUGAGGAUAUAUAUUAAUUUUUACAAUAGAAGGCAAAUUGUUAGAUUAUUCACUAUACAUGAGGAUCACCCAUGUU	23.6	21.7		
UAAUAAUAAUGAGGAUAUAUACAACAUGAGGAUCACCCAUGUACCCAUGUAGUAGAAGGCAUAUUUUUUGUUAAUAACAUAACU			53.8	32.1
AGCAGACGAGGAUAUAGAUUUGUUAACAUGAGGAUCACCCAUGUGAUCGAUUAAUCAUAUUUAGAAGGUGUCUGCU	37.7	154		
UACAGCUUGACAGGAUAUACAUGACUGCGAAAGCAGUCUAUCUUAAUAACAUGAGGAUCACCCAUGUAGAAGGGUCGAGCUGUA	17.6	27		
AGCUGACGAGGAUAUACAUGAGGAUCACCCAUGUUGGUCAAGCGACGAUAGUCGCAAUGUAGAAGGUGUCAGCU	138	565		
UGUUAAUAUCGAGGAUAUGUCUAGACACAUGAGGAUCACCCAUGUAUGUGUAUAGAAGGCGAUAUUAACAGCAUGUUACAUGCC			37.1	17.7
CAGGUAGACUGAGGAUAUACACUAAACAGCUAGUCUAUCUAGCUGACCACAUGAGGAUCACCCAUGUAGAAGGCAGUCUGCCUG	18.1	39.2		
UUAUUAAAUGUAGGAUAUGCAUAUUAUUAUUAUGCAGAAGGACAUGAGGAUCACCCAUGUAUAUUAUUAUUAUAUAUUAUAUAU	32.5	71.3		
GUGGUCAGACAUGAGGAUCACCCAUGUGGAAUAAAUAACAGACAGGAUAUCAAAUAUAGGAUAUAUGAGAAGGGUCGAUUGGUG			99.5	84.3
ACACUGCGAGGAUAUACAUGAGGAUCACCCAUGUGUCGGCAGGUACGGUAGCACUAGUGUAGAAGGCGCAUUGG	24.6	42		
CGCAAACUUGGGUUUAAUGGUGCAUAGGAUAUGCUUGUACAUGAGGAUCACCCAUGUACUAUUGUGCAGAAGGGUGCAUUUGCG			7.97	5.77
CAUGUCCUCACAGGAUAUGCAAUGUAUUUCAUUGCAGAAGGGUGAAUACAUGAGGAUCACCCAUGUGGACAUGAUAUAUUUAAU			725	77.8
UUUUCACAUGAGGAUCACCCAUGUGAGGAUAUGGAGCGCGACCGCGCGGUCGCGUACACCAGAAGGCGCAUGAU	30.5	36.6		
CCUAAGGACACAGGAUAUAGCGUGGUGGCUGGGCUCCAACGGCGAGUGGCGCUAGAAGGGUGACCACAUGAGGAUCACCCAUGU			537	214
UGUUACUAGUAAGGAUAUACUUGCGAUAAGCUUGUAGAAGGUACAGUCUUUUGUAUAACAUGUUUACAUGAGGAUCACCCAUGU			9.71	8.78
UUAUUUUUACAGAAGGUUUAAUAAUAUAUAUGAGAAGGAUAUGUAACAUGAGGAUCACCCAUGUUUCACCCAUAUGAGGAUCAU	8.2	7.27		
GCCAGAGCAGGAUAUUCAAUAUCACACAUGAGGAUCACCCAUGUCUAUCGAAAGAUAGAGGGAGAAGGGCUCUGGC	64.3	18.3		
CCCGUCAUCGAGAAGGCCUCAACAUGAGGAUCACCCAUGUUGUAAUAUGGGAGGAUAUCGAUGAUACAGCUACGUUUCGUACCC			17.1	5.8
AGAUCACAUGAGGAUCACCCAUGUCAGGAUAUGAUACUAUGUACUUCGGUACAUAGUAUCAGAAGGGACUUAAA	101	283		
UUAUUAAGUGUGAGGAUAUGCUGGUCCUUGGAUCAGCAGAAGGCACAUGAGGAUCACCCAUGUACUUUAUUUUA	15.4	62.2		
ACAUGAGGAUCACCCAUGUGAUGAUCUUCCAUGUCAUAUUUCAGAAGGCUCGCAUGUUUAAUGAGAGAGGAUAUGGAAUAUGCG	701	386		
UGUCGGAGCAGAGGAUAUUACAUGAGGAUCACCCAUGUAUAAAGAUCAAGCUGGAAACAGCAAUGUAAGAAGGCUGCUCCGACA	60.4	418		
GGGUGGCGUAGAGGAUAUGUGGUACAUGAGGAUCACCCAUGUGCAUAUGAUGUUCGUGUUUAUGUAUAGAAGGCUACGUCGCUA			12.5	12.3
UUUUUGUCAGGAUAUGAUUAGAUCUACUUCGGUAGAUCUAAUCAGAAGGGACAUGAGGAUCACCCAUGUAGUUU	36.5	141		
AAAAUAAAAAGGCAGGAUAUCCAAAAUAAAACAUGAGGAUCACCCAUGUAAAUAAAAAUAAAGUGGGAGAAGGGUUAAAAAUAAAA			58.3	45.3
AAAUUGUGAGGAUAUCAGGUGUGCUAGCGUACUGGUACAUCUGAGAAGGCACAUGAGGAUCACCCAUGUUUCUU	16.1	44.2		

Sequence	apparent Kd [1] [nM]	apparent Kd [2] [nM]	apparent Kd [3] [nM]	apparent Kd [4] [nM]
UGGUACAUCGGAGGAUAUCAUGUAUAUACAUGAGGAUCACCCAUGUCGAUGGAGACAUCGGAGAUUGAGAAGGCCGAUGUACCU			799	33.3
UCGGCGCGAGGAUAUACGUUUGCUUUUUAGGAUCGUGGCGUACAUGAGGAUCACCCAUGUAGAAGGCGCGCCGC	13.8	20.3		
UUUUAACAUGAGGAUCACCCAUGUGAGGAUAUCGUUUUUUAUAUUAAUAUUAAUAAAACGAGAAGGCACAUUUU	137	150		
ACGACGAAAGUCGAACGAUGUAGCAGAAGGACAUGAGGAUCACCCAUGUCAGCUGUGCAAAACAUGUAGGAUAUGCUACAUCGA	6.14	11.3		
UAAUCGUUGCAGAAGGUUAUUAUUAUAACGUGACACUUAACAUGAGGAUCACCCAUGUUUUUUAUGAAGGAUAUGCAACGGUAG	7.07	7.29		
GUAUUUUGAGGAUAUACUAUUAACCACAUGAGGAUCACCCAUGUUCUAUCAUGAAUUUAUGUAGAAGGCAGAAUGC	71.8	128		
UGGUACUAGGGAGGAUAUGGGAAGAUACAUGAGGAUCACCCAUGUAUAAGAAUGCCGAGAGGCAACUAGAAGGCCCUAGUACCU			10.8	5.48
UGUUAUUUGACAGGAUAUUGAUUGUUAAGUUUUUACAUGAGGAUCACCCAUGUUGUUCAUUCGUACAAGAAGGGUCAAGUUUUU			72.8	27.2
GUGGUUGUCGUAGGAUAUGUAGGAUAUUCCUACAUGAGGAUCACCCAUGUUCGCAUGGAAGAAUGACAGAAGGACGAUGACCAU			330	82.6
UUAUUAUAUGUAGGAUAUGCGUAUUAUUAUUAUGCAGAAGGACAUGAGGAUCACCCAUGUAUAUUAUUAUUAUAUAUUAUAUAU	29	66.9		
GAAAAACAUGAGGAUCACCCAUGUAAGGAUAUGCUGAAAAACACGGAAAAAACGUGCAGCAGAAGGUACAAAAG	63.2	83.3		
UUCUUUCCUCAUGUACAUGAGGAACAUGAGGAUCACCCAUGUAGAAGGAUUUCAAUUAAAUUAAAAUAGGAUAUACAUAUAUUU	15.8	16.4		
ACAUAGUUAGGAUAUGCUGCUCGUCACUUGCGUGAUGAGUAGCAGAAGGAACAUGAGGAUCACCCAUGUAAAAA	28.3	25.5		
AAUGUGUCAGGAUAUUGUUAGUUUAGUUGUUUGUAUUAGUUCGAGAAGGGACAUGAGGAUCACCCAUGUUGUAA	40.1	31.9		
CCACCUACUGAGGAUAUUGCAUCACCCGACUGAUAAGAAGGCAGAACAUGAGGAUCACCCAUGUGGGUACUCAC	94	103		
UUGGUUACAUGAGGAUCACCCAUGUCUCAGGCCCUAUUUAGCAGAAGGCCAGCUGGGCUACGGAUGGAGGAUAUGCUUAUGGCC			131	29.6
GAAUAGGCAGGAUAUACAUGAGGAUCACCCAUGUGCUUGCGAUAGGCACGUGAACAACGUAGAAGGGCCUUAAC	33.2	149		
ACGAAGAUACAGAAGGGUAAAUUAGUUAAUUAUAAUUUGGUUAUGCACUACAGGAUAUGUUAUACAUGAGGAUCACCCAUGUUC			18.2	13.7
AAAACGCGGGAGAAGGCCACUUACCGUUACAUGGACGUGAGAAAUAAAUGGAGGAUAUCCCUACAUGAGGAUCACCCAUGUAAU			412	103
CGACGAGUGGAGAAGGACUUUGACUAGUACAGGGUAGGAUAUCCACAUGAGGAUCACCCAUGUAGGAUACUUAUUGGGCCGCCU	10.3	49		
GGAGAACACAUUAACAUGAGGAUCACCCAUGUCAAAAGACAUGAGGAUAUGGAUCCGAAAAGGAUCCAGAAGGCAUGGUGCUCC			511	26.5
GUACUGUAGUGAGGAUAUACGAGUACGAUAGUACGGCGAUCCAAUUAUACAUGAGGAUCACCCAUGUAGAAGGCACUUCAGUAC	9.93	41.1		
CGAUGAGGAGUGAGGAUAUCGUGUUCGAAAGAACGUGAGAAGGCACAUGAGGAUCACCCAUGUGAUCCUUAUCG	28.3	67.9		
CUCCGCGCUGUCAGGAUAUCCAGGGCCUACCGGCCGGAGAAGGGACAUGAGGAUCACCCAUGUUCGGGUUAGCA	15.7	17.6		
UCGAUGCUAGGAUAUACUAAUACAACUACUGAAGUGUCUUCACAUGAGGAUCACCCAUGUAGAAGGAGCAUAUA	59.5	46.8		
GCCAUCGCAUGAGGAUAUGCUCCGGUUUCCGGAGCAGAAGGCAUGUAAUAAGACAUGAGGAUCACCCAUGUAGUUAAGAUGGCA			7.11	5.55
CCGGAAACGGGUAGCCUGACAUGAGGAUCACCCAUGUGAACCGAGGAUAUGGAUCCUAAUUGGAUCCAGAAGGUGGAAGGCUAC			381	167
